Data as given in ChEMBL document CHEMBL1136453, “New classes of antibacterial oxazolidinones with C-5, methylene O-linked heterocyclic side chains” (2003).
Values after ≈ are worked out from the molar mass of the structure shown.

Tests used:
Staphylococcus aureus [1] = assay: In vitro minimum inhibitory concentration against Staphylococcus aureus Oxford; format: functional
Enterococcus faecalis = assay: In vitro minimum inhibitory concentration against Enterococcus faecalis; format: functional
In short: (§1)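 Agar dilution per NCCLS protocol with doubling dilutions from 128 to 0.008 mg/L, incubated at 37 °C. Strains came from an in-house culture collection. MIC reported in mg/L.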

Staphylococcus aureus [2] = assay: In vitro minimum inhibitory concentration against Staphylococcus aureus MRQR; format: functional
Streptococcus pyogenes = assay: In vitro minimum inhibitory concentration against Streptococcus pyogenes penicillin sensitive; format: functional; in short: as §1
Staphylococcus aureus [3] = assay: In vitro minimum inhibitory concentration against coagulase negative Staphylococcus aureus methicillin resistant (CNSMR); format: functional
[4] = In vivo antibacterial activity against Staphylococcus aureus after intravenous administration (5 mg/kg) in mice using (MTT) mouse thigh test
Staphylococcus aureus [5] = assay: In vivo antibacterial activity against Staphylococcus aureus after intravenous administration (10 mg/kg) in mice using (MTT) mouse thigh test
[6] = Staphylococcus aureus, read-out: MIC

Row | Compound | MIC (Staphylococcus aureus [1]; [6]) [µg/mL] | MIC (Enterococcus faecalis) [µg/mL] | MIC (Staphylococcus aureus [2]) [µg/mL] | MIC (Streptococcus pyogenes) [µg/mL] | MIC (Staphylococcus aureus [3]) [µg/mL] | Activity [4] | Activity (Staphylococcus aureus [5]) | MIC (Staphylococcus aureus [1]) [µg/mL]
1 | O=C1O[C@@H](COc2cccc[n+]2[O-])CN1c1ccc(C2=CCOCC2)c(F)c1 | > 128 | > 128 | > 128 | > 128 | – | – | – | –
2 | N#CCCS(=O)(=O)C[C@H](O)C(=O)N1CC=C(c2c(F)cc(N3C[C@H](COc4ccon4)OC3=O)cc2F)CC1 | 0.25 (≈ 0.441 µM) | 1 (≈ 1.77 µM) | 0.5 (≈ 0.883 µM) | 0.5 (≈ 0.883 µM) | 0.5 (≈ 0.883 µM) | – | – | –
3 | O=C(C(CO)Cn1cncn1)N1CC=C(c2c(F)cc(N3C[C@H](COc4ccon4)OC3=O)cc2F)CC1 (stereo not given in full) | 0.5 (≈ 0.943 µM) | 2 (≈ 3.77 µM) | 1 (≈ 1.89 µM) | 1 (≈ 1.89 µM) | 1 (≈ 1.89 µM) | 0.25 | 0.5 | –
4 | O=C1O[C@@H](COc2ccon2)CN1c1ccc(C2=CCN(CCO)CC2)c(F)c1 | 4 (≈ 9.92 µM) | 8 (≈ 19.8 µM) | 8 (≈ 19.8 µM) | 2 (≈ 4.96 µM) | 4 (≈ 9.92 µM) | – | – | –
5 | CN1CC=C(c2c(F)cc(N3C[C@H](COc4ccon4)OC3=O)cc2F)CC1 | 2 (≈ 5.11 µM) | 4 (≈ 10.2 µM) | 2 (≈ 5.11 µM) | 1 (≈ 2.56 µM) | 2 (≈ 5.11 µM) | – | – | –
6 | O=C([C@@H](O)CO)N1CC=C(c2ccc(N3C[C@H](COc4cnsn4)OC3=O)cc2F)CC1 | 0.06 (≈ 0.129 µM) | 0.25 (≈ 0.538 µM) | 0.13 (≈ 0.28 µM) | 0.13 (≈ 0.28 µM) | 0.13 (≈ 0.28 µM) | 0.42 | 1.11 | –
7 | CC(=O)N1CC=C(c2ccc(N3C[C@H](COc4ccon4)OC3=O)cc2F)CC1 | 0.5 (≈ 1.25 µM) | 1 (≈ 2.49 µM) | 0.5 (≈ 1.25 µM) | 1 (≈ 2.49 µM) | 0.5 (≈ 1.25 µM) | 0.17 | 0.81 | –
8 | O=C1O[C@@H](COc2ccncc2)CN1c1ccc(C2=CCOCC2)c(F)c1 | 16 (≈ 43.2 µM) | 64 (≈ 173 µM) | 32 (≈ 86.4 µM) | 64 (≈ 173 µM) | 32 (≈ 86.4 µM) | – | – | –
9 | Cc1cccc(OC[C@H]2CN(c3ccc(C4=CCOCC4)c(F)c3)C(=O)O2)n1 | > 128 | > 128 | > 128 | > 128 | – | – | – | –
10 | O=C1O[C@@H](COc2ccncn2)CN1c1ccc(C2=CCOCC2)c(F)c1 | 1 (≈ 2.69 µM) | 4 (≈ 10.8 µM) | 2 (≈ 5.39 µM) | 4 (≈ 10.8 µM) | 2 (≈ 5.39 µM) | 0.23 | 0.34 | –
11 | O=C1O[C@@H](COc2ccccc2)CN1c1ccc(C2=CCOCC2)c(F)c1 | > 128 | > 128 | > 128 | > 128 | – | – | – | –
12 | O=C(C(CO)CO)N1CC=C(c2c(F)cc(N3C[C@H](COc4ccon4)OC3=O)cc2F)CC1 | 0.5 (≈ 1.04 µM) | 1 (≈ 2.09 µM) | 0.5 (≈ 1.04 µM) | 0.5 (≈ 1.04 µM) | 0.5 (≈ 1.04 µM) | 0.37 | 0.41 | –
13 | Cc1cccnc1OC[C@H]1CN(c2ccc(C3=CCOCC3)c(F)c2)C(=O)O1 | 8 (≈ 20.8 µM) | 32 (≈ 83.2 µM) | 16 (≈ 41.6 µM) | 8 (≈ 20.8 µM) | 16 (≈ 41.6 µM) | – | – | –
14 | N#Cc1ccc(OC[C@H]2CN(c3ccc(C4=CCOCC4)c(F)c3)C(=O)O2)nc1 | > 128 | > 128 | > 128 | > 128 | – | – | – | –
15 | O=C1O[C@@H](COc2cccnn2)CN1c1ccc(C2=CCOCC2)c(F)c1 | 2 (≈ 5.39 µM) | 4 (≈ 10.8 µM) | 2 (≈ 5.39 µM) | 2 (≈ 5.39 µM) | 2 (≈ 5.39 µM) | – | – | –
16 | Cc1ccnc(OC[C@H]2CN(c3ccc(C4=CCOCC4)c(F)c3)C(=O)O2)c1 | 2 (≈ 5.2 µM) | 4 (≈ 10.4 µM) | 2 (≈ 5.2 µM) | 4 (≈ 10.4 µM) | 2 (≈ 5.2 µM) | – | – | –

Row | Compound | MIC (Staphylococcus aureus [1]; [6]) [µg/mL] | MIC (Enterococcus faecalis) [µg/mL] | MIC (Staphylococcus aureus [2]) [µg/mL] | MIC (Streptococcus pyogenes) [µg/mL] | MIC (Staphylococcus aureus [3]) [µg/mL] | Activity [4] | Activity (Staphylococcus aureus [5]) | MIC (Staphylococcus aureus [1]) [µg/mL]
17 | O=C1O[C@@H](COc2ncccn2)CN1c1ccc(C2=CCOCC2)c(F)c1 | 16 (≈ 43.1 µM) | 64 (≈ 172 µM) | 16 (≈ 43.1 µM) | 32 (≈ 86.2 µM) | 16 (≈ 43.1 µM) | – | – | –
18 | Cc1cc(OC[C@H]2CN(c3ccc(C4=CCOCC4)c(F)c3)C(=O)O2)no1 | 1 (≈ 2.67 µM) | 4 (≈ 10.7 µM) | 2 (≈ 5.34 µM) | 4 (≈ 10.7 µM) | 2 (≈ 5.34 µM) | – | -0.45 | –
19 | CS(=O)(=O)c1ccc(N2C[C@H](COc3nccs3)OC2=O)cc1F | 16 (≈ 43 µM) | 32 (≈ 85.9 µM) | 16 (≈ 43 µM) | 16 (≈ 43 µM) | 32 (≈ 85.9 µM) | – | – | –
20 | O=C1O[C@@H](COc2cnccn2)CN1c1ccc(C2=CCOCC2)c(F)c1 | 1 (≈ 2.69 µM) | 2 (≈ 5.39 µM) | 1 (≈ 2.69 µM) | 1 (≈ 2.69 µM) | 1 (≈ 2.69 µM) | 0.22 | 0.35 | –
21 | O=C1O[C@@H](COc2cccnc2)CN1c1ccc(C2=CCOCC2)c(F)c1 | 4 (≈ 10.8 µM) | 8 (≈ 21.6 µM) | 4 (≈ 10.8 µM) | 8 (≈ 21.6 µM) | 4 (≈ 10.8 µM) | – | – | –
22 | O=C1O[C@@H](COc2cnsn2)CN1c1ccc(C2=CCOCC2)c(F)c1 | 0.25 (≈ 0.662 µM) | 0.5 (≈ 1.32 µM) | 0.25 (≈ 0.662 µM) | 0.25 (≈ 0.662 µM) | 0.25 (≈ 0.662 µM) | 0.11 | 0.45 | –
23 | O=C([C@@H](O)CS(=O)(=O)CCO)N1CC=C(c2c(F)cc(N3C[C@H](COc4ccon4)OC3=O)cc2F)CC1 | 0.25 (≈ 0.448 µM) | 0.5 (≈ 0.897 µM) | 0.5 (≈ 0.897 µM) | 0.25 (≈ 0.448 µM) | 0.25 (≈ 0.448 µM) | 0.1 | 0.32 | –
24 | O=C1O[C@@H](COc2ccon2)CN1c1cc(F)c(C2=CCN(Cc3nccs3)CC2)c(F)c1 | 0.5 (≈ 1.05 µM) | 2 (≈ 4.22 µM) | 1 (≈ 2.11 µM) | 1 (≈ 2.11 µM) | 1 (≈ 2.11 µM) | 0.07 | 0.28 | –
25 | Cc1nnc(OC[C@H]2CN(c3ccc(C4=CCOCC4)c(F)c3)C(=O)O2)o1 | 4 (≈ 10.7 µM) | 8 (≈ 21.3 µM) | 4 (≈ 10.7 µM) | 8 (≈ 21.3 µM) | 8 (≈ 21.3 µM) | – | – | –
26 | COC(=O)c1cc(OC[C@H]2CN(c3ccc(C4=CCOCC4)c(F)c3)C(=O)O2)no1 | 8 (≈ 19.1 µM) | 128 (≈ 306 µM) | 16 (≈ 38.2 µM) | 16 (≈ 38.2 µM) | 32 (≈ 76.5 µM) | – | – | –
27 | O=C([C@H](O)CO)N1CC=C(c2c(F)cc(N3C[C@H](COc4ccon4)OC3=O)cc2F)CC1 | 0.25 (≈ 0.537 µM) | 0.5 (≈ 1.07 µM) | 0.25 (≈ 0.537 µM) | 0.25 (≈ 0.537 µM) | 0.5 (≈ 1.07 µM) | – | 0.55 | –
28 | O=C(CO)N1CC=C(c2ccc(N3C[C@H](COc4cnsn4)OC3=O)cc2F)CC1 | 0.13 (≈ 0.299 µM) | 0.25 (≈ 0.575 µM) | 0.25 (≈ 0.575 µM) | 0.25 (≈ 0.575 µM) | 0.25 (≈ 0.575 µM) | 0.78 | 1.21 | –
29 | O=C1O[C@@H](Cn2ccccc2=O)CN1c1ccc(C2=CCOCC2)c(F)c1 | – | 64 (≈ 173 µM) | 32 (≈ 86.4 µM) | 32 (≈ 86.4 µM) | 32 (≈ 86.4 µM) | – | – | 32 (≈ 86.4 µM)
30 | O=C(C(CO)Cn1ccnc1)N1CC=C(c2c(F)cc(N3C[C@H](COc4ccon4)OC3=O)cc2F)CC1 (stereo not given in full) | 1 (≈ 1.89 µM) | 2 (≈ 3.78 µM) | 2 (≈ 3.78 µM) | 1 (≈ 1.89 µM) | 2 (≈ 3.78 µM) | – | – | –
31 | Cc1cc(OC[C@H]2CN(c3cc(F)c(C4=CCN(C(=O)[C@@H](O)CO)CC4)c(F)c3)C(=O)O2)on1 | 1 (≈ 2.09 µM) | 2 (≈ 4.17 µM) | 2 (≈ 4.17 µM) | 2 (≈ 4.17 µM) | 1 (≈ 2.09 µM) | – | – | –
32 | O=C(CO)N1CC=C(c2c(F)cc(N3C[C@H](COc4cnsn4)OC3=O)cc2F)CC1 | 0.13 (≈ 0.287 µM) | 0.5 (≈ 1.11 µM) | 0.25 (≈ 0.553 µM) | 0.25 (≈ 0.553 µM) | 0.25 (≈ 0.553 µM) | 1.05 | 1.72 | –
